Key:
Assay type in all cases: functional
[1] = tested on: Human immunodeficiency virus 1; test: Antiviral activity against HIV1 CRF17_BF harboring mutant reverse transcriptase relative to HIV1 CNDO with wild type reverse transcriptase
Method in brief: (§1)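 Single-cycle PhenoScreen assay run by Monogram Biosciences, using viruses carrying RT sequences from clinical isolates, subtypes/CRFs or PI/NRTI-resistant clade B viruses; nine serial drug concentrations; activity expressed relative to drug-sensitive reference strain CNDO (protease and RT from NL4-3), with multidrug-resistant MDRC4 as assay-performance control.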

[2] = tested on: Human immunodeficiency virus 1; test: Antiviral activity against NRTI-, PI-resistant HIV1 harboring mutant reverse transcriptase relative to HIV1 CNDO with wild type reverse transcriptase; method in brief: as §1
[3] = tested on: Human immunodeficiency virus 1; test: Antiviral activity against HIV1 CRF02_AG harboring mutant reverse transcriptase relative to HIV1 CNDO with wild type reverse transcriptase; method in brief: as §1
[4] = tested on: Human immunodeficiency virus 1; test: Antiviral activity against HIV1 clade B harboring mutant reverse transcriptase relative to HIV1 CNDO with wild type reverse transcriptase
[5] = tested on: Human immunodeficiency virus 1; test: Antiviral activity against HIV1 clade H harboring mutant reverse transcriptase relative to HIV1 CNDO with wild type reverse transcriptase
[6] = tested on: Human immunodeficiency virus 1; test: Antiviral activity against HIV1 isolate R8 harboring reverse transcriptase K103N mutant infected in human MT4 cells assessed as inhibition of viral replication after 72 hrs in presence of 50% human serum; details: Human immunodeficiency virus 1, isolate R8, MT4, 72 h
Method in brief: (§2)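 Multiple-cycle assay: MT-4 cells (2.5 × 10^5) infected with R8-based virus at low MOI, no inhibitor, 24 h at 37°C, 5% CO2; washed, reseeded at 5 × 10^4 cells in RPMI 1640 with 10% FBS or 50% type AB human serum; threefold serial dilutions from 833 nM to 0.32 nM; 72 h; p24 in medium by AlphaScreen; EC95 = lowest concentration giving ≥95% p24 reduction versus untreated.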

[7] = tested on: Human immunodeficiency virus 1; test: Antiviral activity against HIV1 clade F1 harboring mutant reverse transcriptase relative to HIV1 CNDO with wild type reverse transcriptase
[8] = tested on: Human immunodeficiency virus 1; test: Antiviral activity against HIV1 clade G harboring mutant reverse transcriptase relative to HIV1 CNDO with wild type reverse transcriptase
[9] = tested on: Human immunodeficiency virus 1; test: Antiviral activity against HIV1 isolate R8 harboring reverse transcriptase K103N mutant infected in human MT4 cells assessed as inhibition of viral replication after 72 hrs in presence of 10% FBS; details: Human immunodeficiency virus 1, isolate R8, MT4, 72 h; method in brief: as §2
[10] = tested on: Human immunodeficiency virus 1; test: Antiviral activity against HIV1 isolate R8 harboring reverse transcriptase K103N and Y181C mutant infected in human MT4 cells assessed as inhibition of viral replication after 72 hrs in presence of 50% human serum; details: Human immunodeficiency virus 1, isolate R8, MT4, 72 h; method in brief: as §2
[11] = tested on: Human immunodeficiency virus 1; test: Antiviral activity against HIV1 isolate R8 harboring reverse transcriptase Y181C mutant infected in human MT4 cells assessed as inhibition of viral replication after 72 hrs in presence of 50% human serum; details: Human immunodeficiency virus 1, isolate R8, MT4, 72 h; method in brief: as §2
[12] = tested on: Human immunodeficiency virus 1; test: Antiviral activity against HIV1 clade D harboring mutant reverse transcriptase relative to HIV1 CNDO with wild type reverse transcriptase
[13] = tested on: Human immunodeficiency virus 1; test: Antiviral activity against HIV1 isolate R8 harboring wild type reverse transcriptase infected in human MT4 cells assessed as inhibition of viral replication after 72 hrs in presence of 10% FBS; details: Human immunodeficiency virus 1, isolate R8, MT4, 72 h; method in brief: as §2
[14] = tested on: Human immunodeficiency virus 1; test: Antiviral activity against HIV1 isolate R8 harboring reverse transcriptase Y181C mutant infected in human MT4 cells assessed as inhibition of viral replication after 72 hrs in presence of 10% FBS; details: Human immunodeficiency virus 1, isolate R8, MT4, 72 h; method in brief: as §2
[15] = tested on: Human immunodeficiency virus 1; test: Antiviral activity against HIV1 clade A harboring mutant reverse transcriptase relative to HIV1 CNDO with wild type reverse transcriptase
[16] = tested on: Human immunodeficiency virus 1; test: Antiviral activity against HIV1 clade C harboring mutant reverse transcriptase relative to HIV1 CNDO with wild type reverse transcriptase
[17] = tested on: Human immunodeficiency virus 1; test: Antiviral activity against HIV1 CRF01_AE harboring mutant reverse transcriptase relative to HIV1 CNDO with wild type reverse transcriptase; method in brief: as §1
[18] = tested on: Human immunodeficiency virus 1; test: Antiviral activity against NRTI-resistant HIV1 harboring mutant reverse transcriptase relative to HIV1 CNDO with wild type reverse transcriptase; method in brief: as §1
[19] = tested on: Human immunodeficiency virus 1; test: Antiviral activity against PI-resistant HIV1 harboring mutant reverse transcriptase relative to HIV1 CNDO with wild type reverse transcriptase; method in brief: as §1
[20] = tested on: Human immunodeficiency virus 1; test: Antiviral activity against HIV1 isolate R8 harboring wild type reverse transcriptase infected in human MT4 cells assessed as inhibition of viral replication after 72 hrs in presence of 50% human serum; details: Human immunodeficiency virus 1, isolate R8, MT4, 72 h; method in brief: as §2
[21] = tested on: Human immunodeficiency virus 1; test: Antiviral activity against HIV1 isolate R8 harboring reverse transcriptase K103N and Y181C mutant infected in human MT4 cells assessed as inhibition of viral replication after 72 hrs in presence of 10% FBS; details: Human immunodeficiency virus 1, isolate R8, MT4, 72 h; method in brief: as §2

| Compound | fold change (FC) [1] | fold change (FC) [2] | fold change (FC) [3] | fold change (FC) [4] | fold change (FC) [5] | fold change (FC) [7] | fold change (FC) [8] | fold change (FC) [12] | fold change (FC) [15] | fold change (FC) [16] | fold change (FC) [17] | fold change (FC) [18] | fold change (FC) [19] | other results |
| --- | --- | --- | --- | --- | --- | --- | --- | --- | --- | --- | --- | --- | --- | --- |
| Nc1ccn([C@@H]2CS[C@H](CO)O2)c(=O)n1 [LAMIVUDINE] | 1.37 | 5.96 | 1.31 |  |  |  |  |  |  |  |  |  |  |  |
| Cc1ccnc2c1NC(=O)c1cccnc1N2C1CC1 [NEVIRAPINE] | 0.83 | 0.32 | 0.4 | 1.25 | 0.13 | 0.73 | 1.25 | 0.35 | 0.94 | 0.7 | 0.67 | 0.49 | 1.05 | EC95 [6]: > 8 µM; EC95 [9]: > 8 µM; EC95 [10]: > 8 µM; EC95 [11]: > 8 µM; EC95 [13]: 0.438 µM; EC95 [14]: > 8 µM; EC95 [20]: 0.464 µM; EC95 [21]: > 8 µM |
| C[C@H](Cn1cnc2c(N)ncnc21)OCP(=O)(O)O [TENOFOVIR ANHYDROUS] | 0.83 | 2.43 | 0.93 | 0.94 | 0.67 | 0.96 | 0.96 | 0.74 | 0.95 | 0.97 | 0.78 | 1.97 | 0.82 |  |
